# Compound activity: PubChem BioAssay, several laboratories
# Rows were chosen to be rich in hits. Some 2.3% of all compounds tested hit in one or more screens of this group.
# HCV NS3 hel inh: blocks Hepatitis C virus NS3 helicase unwinding | NS3 helicase DNA unwinding, Cy5 molecular beacon fluorescence | inhibition, % at 10.9 µM | 290,000 tested, 0.56% active | AID 1800;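 active = inhibition above the mean of all tested compounds plus 3 SD, set per campaign, cut at about 35% in these data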;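 note: 0% = DMSO wells and 100% = thioflavine S control wells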
#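 Test system: hepatitis C virus NS3 helicase domain fragment enzyme. Also added: annealed dual-labelled DNA beacon duplex, ATP-started. Timing: 60 min unwinding reaction at 25 °C after ATP addition. Technique: Cy5 fluorescence. Measure: % inhibition of unwinding.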
# EBNA-1 inhibitor: blocks EBNA-1 binding to DNA; 300,000 tested, 0.34% active; EBNA-1 DNA binding, fluorescence polarization; inhibition, % at 14.8 µM; AID 1950; in the data active = inhibition above about 28%
# HCV core dimer: HCV core protein dimerization inhibition. TR-FRET GST/Flag-core106 dimerization, 1536-well. inhibition, % at 5 µM. 300,000 tested, 0.33% active;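 active = inhibition above the mean of all tested compounds plus 3 SD, set per screening campaign, cut at about 45% in these data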
#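 Assay system – GST-tagged and Flag-tagged HCV core protein residues 1-106 · Quantity – core106 proteins, GST 13.5 nM and Flag 17 nM · Benchmarks – unlabelled core106 and no-GST-core106 wells · Read-out basis – percent inhibition of core106 dimerization signal · Detection – time-resolved FRET, ex 340 nm, em 617 and 671 nm · Schedule – 4 h at 22.5 °C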
# ZTA DNA inh: blocks Epstein-Barr virus ZTA, an EBNA-1 counter-screen; AID 2234; ZTA-DNA binding, fluorescence polarization; inhibition, % at 11 µM; P03206; 320,000 tested, 0.15% active; in the data active = inhibition above about 33%
# Target sequence (P03206 whole entry, looked up): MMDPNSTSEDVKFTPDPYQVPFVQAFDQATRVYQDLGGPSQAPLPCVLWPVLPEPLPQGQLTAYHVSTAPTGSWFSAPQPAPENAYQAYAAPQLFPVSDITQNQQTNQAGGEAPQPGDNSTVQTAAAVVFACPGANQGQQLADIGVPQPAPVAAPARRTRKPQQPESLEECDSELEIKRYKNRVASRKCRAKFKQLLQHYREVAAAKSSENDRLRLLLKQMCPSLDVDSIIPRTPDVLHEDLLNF
# GPR7 antag: antagonists of human GPR7 (neuropeptides B/W receptor 1) | AID 1861 | inhibition, % at 4.4 µM | P48145 | GPR7-expressing cells, fluorescence antagonist assay | 290,000 tested, 1.1% active; in the data active = inhibition above about 16%, passing the limit was not always enough;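 note: cells stimulated with the agonist NPW; 0% = agonist with vehicle and 100% = vehicle without agonist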
# Target sequence (P48145 whole entry, looked up): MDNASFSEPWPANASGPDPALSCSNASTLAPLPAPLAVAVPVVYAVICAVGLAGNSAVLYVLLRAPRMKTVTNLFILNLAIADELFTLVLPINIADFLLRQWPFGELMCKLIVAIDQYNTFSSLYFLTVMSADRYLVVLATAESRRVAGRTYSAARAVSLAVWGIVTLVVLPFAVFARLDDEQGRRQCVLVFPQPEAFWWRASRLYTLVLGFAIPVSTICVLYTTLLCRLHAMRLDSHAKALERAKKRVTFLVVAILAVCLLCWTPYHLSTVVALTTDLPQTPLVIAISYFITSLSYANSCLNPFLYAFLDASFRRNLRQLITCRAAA
# EBV gp42 inh: EBV gp42 inhibition; 220,000 tested, 0.42% active; Q1HVG2; inhibition, % (tested at 21.74 µM); Fluorescence polarization binding assay, mP read-out; in the data active = inhibition above about 50%
# Numbers without * were called inactive; . = not tested or not shown.
SMILES,HCV NS3 hel inh,EBNA-1 inhibitor,HCV core dimer,ZTA DNA inh,GPR7 antag,EBV gp42 inh
N#Cc1c(N2CCCC(O)C2)nc(N)c2c(N)nc3c(c12)CC(=O)N3C12CC3CC(CC(C3)C1)C2 (centres undefined),-29,9,52*,-2,-21,-21
O=C(O)/C=C/c1cn(-c2ccccc2)nc1-c1ccc(-c2ccc([N+](=O)[O-])cc2)o1,36,-6,17,5,-4,66*
CCSc1ncnc2c1sc1nc(-c3ccco3)c3c(c12)CC(C)(C)OC3,27,2,65*,-7,-6,-9
Cc1cccc(NS(=O)(=O)c2ccc(NC(=O)CN(c3cc([N+](=O)[O-])ccc3C)S(C)(=O)=O)cc2)c1,-5,0,4,-8,66*,-1
C=Cc1c(C)c2cc3[nH]c(cc4nc(cc5nc(cc1[nH]2)C(C)=C5CCC(=O)O)C(CCC(=O)O)=C4C)c(C)c3C=C,.,96*,-235,146*,.,.
O=C(Cc1cccs1)NCCSc1c(-c2ccc(Cl)cc2)[nH]c2ccccc12,0,-4,-428,-9,19*,0
Cc1cc(C2C(C#N)=C(N)SC(N)=C2C#N)c(C)s1,20,-4,51*,-3,-4,-71
CN1CCN(c2ccc(Cl)cc2NC(=O)CCN2C(=O)c3ccccc3C2=O)CC1,-59,2,-3,12,-4,-12
Cc1ccc(NC(=O)CC2SC(=O)N(c3ccccc3)C2=O)cc1 (centres undefined),33,-14,0,2,-6,-8
O=C(Nc1nccs1)C(c1ccccc1)N1CCCC1 (centres undefined),-3,-2,-3,-17,-17,65*
OCCOCCN1CCN(C(=S)Nc2ccccc2)CC1,-2,-7,-6,-7,-8,3
COC(=O)c1cc(N2CCN(C)CC2)nc2ccccc12,-7,1,-4,6,-10,82*
O=C1/C(=C\c2ccco2)SC(=S)N1c1ccccc1,37*,6,-5,11,-5,1
Cc1cc(Nc2ccccc2)nc(NCc2ccccc2)n1,-89,1,-8,2,37*,-5
Cc1ccc(CN2C(=O)c3ccccc3NC2c2cc(Br)ccc2O)cc1 (centres undefined),-4,3,15,-2,-12,.
CN(C(=O)COC(=O)c1nn(C)c(=O)c2ccccc12)c1c(N)n(Cc2ccccc2)c(=O)[nH]c1=O,.,1,-1,11,.,.
C1=C(CCNc2ncnc3c2[nH]c2ccccc23)CCCC1,-45,1,4,5,41*,7
O=C(N/N=C/c1cccs1)c1cccc(NC(=O)c2ccc(Cl)cc2)c1,-7,59*,3,6,-9,0
Clc1ccc(-n2ncc3c(NCc4ccco4)ncnc32)cc1,2,4,-4,-2,14,6
COCn1ccnc1C(O)(c1ccc(OC)cc1)c1ccc(OC)cc1,-4,1,-7,-5,-9,-20
O=C(OCn1ncc(Br)c(Br)c1=O)c1ccc(F)cc1,-7,0,-57,9,25*,-2
COc1ccc(Cc2noc(CN3CCNC(=O)CC3)n2)cc1OC,-3,13,-2,4,-7,-15
Cc1cc(/C=C(/C#N)c2nc3ccccc3[nH]2)c(C)n1-c1cc(C(=O)O)cc(C(=O)O)c1,14,.,.,.,-2,129*
CS(=O)(=O)NCCOc1ccc(S(=O)(=O)NCCOc2ccccc2)cc1,-5,2,1,19,-4,-2
Cc1nc(-c2ccccc2)cc(N2CCCC2)n1,0,5,0,-1,2,-5
SMILES,HCV NS3 hel inh,EBNA-1 inhibitor,HCV core dimer,ZTA DNA inh,GPR7 antag,EBV gp42 inh
CC(C)CC(C(=O)Nc1oc(-c2ccccc2)c(-c2ccccc2)c1C#N)N1C(=O)c2ccccc2C1=O (centres undefined),2,6,76*,25,-12,7
COc1ccc(CCC(=O)Nc2sccc2C#N)cc1,-5,-18,13,-6,-12,-4
Cc1nc2ccc(NC(=O)N3CCCCC3)cc2nc1C,-9,-5,-2,13,-16,-12
CCCSCCCNC(=O)CC1Oc2ccccc2NC1=O (centres undefined),-3,1,-2,2,4,68*
CCOc1cc(C2C(C#N)=C(N)OC(C)=C2C(C)=O)cc(Br)c1O (centres undefined),8,-14,-2,-3,-10,51*
CCc1ccc(NC2CC(=O)N(CCc3ccc(OC)c(OC)c3)C2=O)cc1 (centres undefined),9,3,0,6,-5,-6
COc1cccc(NC(=S)Nc2cc(C)cc(C)n2)c1,-3,-4,86*,-5,-8,-3
CCCCn1c(O)c(/C=C/C=C/C=Nc2ccccc2)sc1=S,22,-11,63*,8,-16,3
COc1cccc2c(Nc3ccccc3C)cc(C)nc12,-24,-6,4,-4,-9,.
Cc1ccc(-n2c(Cl)c(Cl)nc(Cl)c2=O)cc1,-3,1,3,-10,52*,-5
CCN1CCN(CC(=O)Nc2ccccc2)C(=O)C1=O,34,7,-7,5,15*,-12
COc1cc(-c2noc(C)c2-c2ccc3[nH]ccc3c2)cc(OC)c1OC,-58,-4,3,1,16,.
CC(C)NC(=O)c1ccc2c(=O)n(CC3CCCO3)c(=S)[nH]c2c1 (centres undefined),5,10,0,5,17*,-12
CCCn1c(CCC(=O)O)ccc1-c1ccc(OC)cc1,21,7,46*,5,29,10
N#Cc1c(NC(=O)CCn2cnc3ccccc3c2=O)oc(-c2ccccc2)c1-c1ccccc1,5,6,25,18,18*,-10
COc1ccc(CCC(=O)NCCS(=O)(=O)N2CCN(c3ccccc3OC)CC2)cc1,-3,0,-10,-14,-8,.
O=C(N/N=C/c1ccc2ccccc2c1)c1ccc(COc2ccc3c(c2)CCC3)o1,0,1,50*,-3,-17,-1
COc1cc(S(=O)(=O)N2CCC(O)(c3cccc(C(F)(F)F)c3)CC2)ccc1-n1cnnn1,-2,-3,4,-3,-1,-10
CCN(CC)C(=O)c1c(-c2ccccc2)oc2ccc(O)cc12,-6,6,-6,-8,14,.
CCCCOC(=O)Cn1c(=O)n(CC(=O)OCCCC)c2ccccc21,2,6,5,-1,-2,-16
Cc1ccc(C)n1-c1ccc(-c2nnco2)cc1,-2,9,67*,2,0,1
O=C(NCCc1nnc2ccc(NCC3CCCO3)nn12)c1ccccc1 (centres undefined),-2,7,-2,11,-7,-6
